# Reference: publication PMC5518789 (Journal of bone and mineral research : the official journal …, 2017)
# Entries after “also recorded” stand apart in the source; their conditions may differ.
# Key:
# PTHrP(1-15)-mAb = experiment: Dot blot with PTHrP; assay type: binding; conditions: nitrocellulose, 100, 10 and 1 ng, chemiluminescence
# Method in brief: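 The test peptide, PTHrP(1-141), PTHrP(1-37), PTH(1-34) and IL-8 were each spotted at 100, 10 and 1 ng onto nitrocellulose under nondenaturing conditions. Blots were probed with an N-terminal PTHrP(1-15) monoclonal antibody and developed by chemiluminescence.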
# [1] = test system: PTHrP(12-48) polyclonal Ab; experiment: Dot blot with PTHrP; assay type: binding, chicken; conditions: nitrocellulose, nondenaturing, 100, 10 and 1 ng, chemiluminescence
# Method in brief: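 The peptide panel (test peptide, PTHrP(1-141), PTHrP(1-37), PTH(1-34), IL-8) was spotted at 100, 10 and 1 ng on nitrocellulose without denaturation. The probe was a chicken polyclonal IgY raised against the KLH-conjugated test peptide, depleted of PTHrP(1-37) by negative selection and affinity-purified on a test-peptide column. Detection was by chemiluminescence.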
# [2] = test system: PTHR1 (PTHR1-expressing SaOS2 cells); conditions: cited from earlier work
# [3] = test system: PTHR1 (PTHR1-expressing SaOS2 cells); experiment: Competitive cAMP ELISA in SaOS2 cells; assay type: cell-based, human; conditions: PTH(1-34) 1 and 10 nM, 10 min, IBMX pretreatment, representative of three independent experiments
# Method in brief: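 SaOS2 cells were grown in RPMI 1640 with 10% FBS and antibiotics at 37°C and 5% CO₂, with medium changed every 3 days. Confluent cultures were serum-starved for 6 h, pretreated with IBMX for 15 min, then exposed to ligand for 10 min. Cells were lysed, and cAMP was quantified by a competitive ELISA kit following the manufacturer's protocol.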
# cells (PTHR1-dependent) = conditions: cited from earlier work
# [4] = test system: human OCLs and their precursors (PBMCs); experiment: Internalization assay in human osteoclasts and precursors; assay type: cell-based
# Method in brief: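 Thawed human PBMCs were seeded at 500,000 cells/well on chamber slides in alpha-MEM + 10% FBS with mCSF (25 ng/mL) ± RANKL (50 ng/mL) at 37°C, 5% CO₂. On day 7, test peptide (100 nM) was added with serum for 15, 30, 60 or 90 min. Cells were fixed in 4% paraformaldehyde (4°C, 15 min), permeabilised with 0.02% Triton X-100 and blocked with BlokHen 1:10. They were stained with chicken anti-test-peptide antibody plus DAPI, with a no-primary control, and imaged by fluorescence or confocal microscopy.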
# [5] = test system: mesenchymal lineage cells; experiment: Effect on mesenchymal lineage cells; assay type: cell-based; conditions: in vitro or in vivo; data not shown
# [6] = test system: PTHR1 (SaOS2 or any other PTHR1-expressing cell); experiment: PTHR1 antagonism of PTHrP; assay type: cell-based, human; conditions: data not shown
# [7] = test system: human OCL precursors and differentiated OCLs (PBMCs); experiment: Cleaved caspase 3; assay type: cell-based; conditions: for total cells positive for cleaved caspase-3, controls day 0: OCL precursors, vehicle or mCSF without or with RANKL on day 0, 24 h
# Method in brief: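 Frozen human PBMCs were thawed at 37°C and seeded at 500,000 cells/well on chamber slides in alpha-MEM + 10% FBS with mCSF (25 ng/mL) ± RANKL (50 ng/mL) at 37°C, 5% CO₂. Cells were treated 24 h with test peptide (50 nM) or TNFα (200 ng/mL) on day 0 or day 7. They were then fixed, permeabilised and stained with anti-cleaved caspase 3 (Asp175) at 1:400 plus a 1 h secondary, with DAPI nuclei. Positive cells were counted by fluorescence or confocal microscopy.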
# PTHrP(12-48) Ab = experiment: Western blot with PTHrP; assay type: binding, chicken; conditions: SDS-PAGE (12%) immunoblot; PTHrP(12-48) 1 mM, 100 µM, 10 µM; two independent series of experiments
# Method in brief: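 Peptides and IL-8 were run on 12% SDS-PAGE and transferred to nitrocellulose. Blots were blocked for 30 min in BlokHen (1:10 in water), then washed in PBS with 0.05% Tween-20. They were probed with chicken polyclonal IgY (raised against KLH-conjugated PTHrP(12-48) and PEG-precipitated from egg yolk) or a PTHrP(1-15) monoclonal, then a secondary antibody. Detection was by chemiluminescence. Blots were stripped for 30 min at RT and reprobed for IL-8.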
# [8] = test system: other resident bone and bone marrow cells; experiment: Uptake in other resident bone and bone marrow cells; assay type: cell-based; conditions: in vitro or in vivo; data not shown
# [9] = test system: human OCL precursors / OCLs (PBMCs); experiment: Osteoclastogenesis, TRAP+ MNC count; assay type: cell-based; conditions: RANKL 50 ng/mL + mCSF 25 ng/mL versus mCSF; day 10; Fig. 3A, p < 0.001
molecule,measurement,setting,value
"IL-8: interleukin 8, control in dot blots",recognition by PTHrP(1-15) mAb,PTHrP(1-15)-mAb,not recognized by either PTHrP Ab
same,recognition by PTHrP(12-48) Ab,[1],not recognized by either PTHrP Ab
"PTHrP(1-141): full-length recombinant PTHrP, gift of Dr. T.J. Martin",recognition by PTHrP(1-15) mAb,PTHrP(1-15)-mAb,recognized an antigen present in full-length PTHrP(1-141)
same,recognition by PTHrP(12-48) Ab,[1],but not PTHrP(1-141)
PTHrP(1-37): N-terminal peptide used in dot blots and ELISA,recognition by PTHrP(1-15) mAb,PTHrP(1-15)-mAb,recognized an antigen present in full-length PTHrP(1-141) as well as PTHrP(1-37)
"PTH(1-34): activates cAMP production via PTHR1, used as a positive control (SVSEIQLMHNLGKHLNSMERVEWLRKKLQDVHNF; Parathyroid hormone; UniProt P01270 32-65, looked up, fragment)",activation of cAMP production via PTHR1 (literature),[2]; 50 nM,activates cAMP production via PTHR1
same,cAMP production (positive control),[3],stimulated cAMP production; also recorded: stimulated the expected increase in cAMP
"PTHrP(94-108): PTHrP fragment shown to translocate into cells (PGKRKEQEKKKRRTR; Parathyroid hormone-related protein; UniProt P12272 130-144, looked up, fragment)",translocation into cells,cells (PTHR1-dependent),translocate into cells in a PTHR1-dependent fashion
"PTHrP(67-93): PTHrP fragment shown to translocate into cells (YLTQETNKVETYKEQPLKTPGKKKKGK; Parathyroid hormone-related protein; UniProt P12272 103-129, looked up, fragment)",translocation into cells,cells (PTHR1-dependent),translocate into cells in a PTHR1-dependent fashion
"PTHrP(12-48): unique peptide fragment of parathyroid hormone-related protein (PTHrP); New England Peptides Inc. (GKSIQDLRRRFFLHHLIAEIHTAEIRATSEVSPNSKP; Parathyroid hormone-related protein; UniProt P12272 48-84, looked up, fragment)",time to internalization into primary human OCLs and their precursors,"[4]; 100 nM, day 7 cells, immunofluorescence",≤ 60 min
same,internalization into OCLs,"[4]; 100 nM, in presence of serum, day 7 cells, mCSF (25 ng/mL)+RANKL (50 ng/mL), 15, 30, 60 and 90 min, immunofluorescence, three independent experiments",observed in OCLs 60 min after the addition
same,internalization into mononuclear cells (precursors),"[4]; 100 nM, mCSF alone, Fig. 2H panel iv, immunofluorescence",observed in mononuclear cells cultured in the presence of mCSF alone
same,effect on mesenchymal lineage cells,[5],unable to show an effect of PTHrP(12-48) on mesenchymal lineage cells
same,recognition by PTHrP(1-15) mAb,PTHrP(1-15)-mAb,but not PTHrP(12-48)
same,antagonist or partial antagonist action at PTHR1,[6]; SaOS2 or any other PTHR1-expressing cell,unable to show any significant antagonist or partial antagonist actions
same,antagonism of PTHrP(1-36) agonist activity at PTHR1,[6],nor does PTHrP(12-48) antagonize agonist activity of PTHrP(1-36) at the PTHR1
same,"cleaved caspase 3-positive cells, day 7","[7]; 50 nM, 24 h, cells cultured for 7 days, Fig. 4C, D, p < 0.05",significantly increased the number of cleaved caspase 3-positive cells
same,cleaved caspase 3 increase compared with TNFα,"[7]; PTHrP(12-48) 50 nM versus TNFα 200 ng/ml, 24 h",comparable to the effects observed following treatment with TNFα
same,recognition by PTHrP(12-48) Ab,PTHrP(12-48) Ab,specifically recognized the 4-kDa PTHrP(12-48); also recorded: specifically recognized by PTHrP(12-48) Ab
same,uptake in other resident bone and bone marrow cells,[8],unable to show an effect of PTHrP(12-48) on mesenchymal lineage cells or observe any apparent uptake in other resident bone and bone marrow cells
PTHrP(1-36): PTHR1 ligand to which SaOS2 cells respond [reference compound],internalization into day 7 cells,"[4]; PTHrP(1-36), similar treatment (Supplemental Fig. 2)",no internalization
same,SaOS2 response / activation of Gαs,"[2]; SaOS2 cells, 36 (response), 42 (Gαs)",trigger the activation of Gαs
"RANKL: receptor activator of NF-κB ligand, R&D Systems (protein, UniProt O14788 140-317, looked up) Tumor necrosis factor ligand …: IRAEKAMVDGSWLDLAKRSKLEAQPFAHLTINATDIPSGSHKVSLSSWYHDRGWAKISNMTFSNGKLIVNQDGFYYLYANICFRHHETSGDLATEYLQLMVYVTKTSIKIPSSHTLMKGGSTKYWSGNSEFHFYSINVGGFFKLRSGEEISIEVSNPSLLDPDQDATYFGAFKVRDID","number of TRAP+ MNCs, effect of RANKL",[9],significantly increased the number of TRAP+ MNCs
same,"total cells positive for cleaved caspase-3, controls day 0",[7],less than 25%
"mCSF: culture factor for osteoclast precursors, R&D Systems (protein, UniProt P07141 33-552, looked up) Macrophage colony-stimulating …: KEVSEHCSHMIGNGHLKVLQQLIDSQMETSCQIAFEFVDQEQLDDPVCYLKKAFFLVQDIIDETMRFKDNTPNANATERLQELSNNLNSCFTKDYEEQNKACVRTFHETPLQLLEKIKNFFNETKNLLEKDWNIFTKNCNNSFAKCSSRDVVTKPDCNCLYPKATPSSDPASASPHQPPAPSMAPLAGLAWDDSQRTEGSSLLPSELPLRIEDPGSAKQRPPRSTCQTLESTEQPNHGDRLTEDSQPHPSAGGPVPGVEDILESSLGTNWVLEEASGEASEGFLTQEAKFSPSTPVGGSIQAETDRPRALSASPFPKSTEDQKPVDITDRPLTEVNPMRPIGQTQNNTPEKTDGTSTLREDHQEPGSPHIATPNPQRVSNSATPVAQLLLPKSHSWGIVLPLGELEGKRSTRDRRSPAELEGGSASEGAARPVARFNSIPLTDTGHVEQHEGSSDPQIPESVFHLLVPGIILVLLTVGGLLFYKWKWRSHRDPQTLDSSVGRPEDSSLTQDEDRQVELPV","total cells positive for cleaved caspase-3, controls day 0",[7],less than 25%
